Compound activity as filed in PubChem.
A selection: hits, their analogues and other compounds. The true share with any hit is near 2%.
MC4R antag cAMP – blocks human MC4R cAMP signaling | P32245 | MC4R-expressing cells, MTII-stimulated cAMP, LANCE TR-FRET | inhibition, % at 6.5 µM | actives 0.48% (n = 360,000);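 active = inhibition above its plate's cutoff, the mean of tested wells on that plate plus 3 SD, cut at about 29% in these data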;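 also: 0% = Melanotan II alone and 100% = Melanotan II plus saturating MCL0020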
Target sequence (P32245 whole entry, looked up): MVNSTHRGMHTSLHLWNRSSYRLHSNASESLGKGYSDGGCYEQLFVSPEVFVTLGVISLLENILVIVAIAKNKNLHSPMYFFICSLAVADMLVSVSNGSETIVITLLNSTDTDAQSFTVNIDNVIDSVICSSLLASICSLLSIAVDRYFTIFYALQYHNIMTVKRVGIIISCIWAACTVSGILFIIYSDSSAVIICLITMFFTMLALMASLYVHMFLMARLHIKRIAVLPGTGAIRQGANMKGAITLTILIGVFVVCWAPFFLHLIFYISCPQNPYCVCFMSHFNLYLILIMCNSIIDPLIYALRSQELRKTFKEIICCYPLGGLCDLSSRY
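System: U2OS-MC4R stable cell line; Technique: Eu-cAMP/anti-cAMP TR-FRET, emission 671 nm; Repeats: single well per compound; Also added: Melanotan II; Dosing: one concentration, 6.5 µM nominal; Schedule: 30-min compound, 1-h challenge, 1-h detection, room temperature.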
Bfl-1 A1 inh – inhibitors of the anti-apoptotic protein A1, read as caspase activation | MEF A1-2A-BIM cells, Caspase-Glo 3/7 luminescence, 3 h; percent of clofoctol response, vehicle zero | caspase activation, % (concentration not given with the values) | actives 0.066% (n = 330,000) | AID 2462;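 active = over half of replicate activation scores above 10%, or exactly half above 10 with the replicate mean above 10; inconclusive = replicate mean below 10 yet half the replicates above 10; inactive = over half of replicates below 10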
MC4R ag barr – agonists of human melanocortin 4 receptor (MC4R) beta-arrestin; P32245; U2OS MC4R beta-arrestin complementation, luminescence; percent of melanotan II response, DMSO zero; activation, % at 8.9 µM; actives 0.98% (n = 360,000); AID 540308;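 active = activation above a per-plate cutoff, the mean activation of sample wells on that plate plus 3 SD, cut at about 8% in these data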
CHOP UPR activ – apoptotic UPR (CHOP) activation | actives 0.34% (n = 330,000) | CHO-CHOP luciferase reporter, luminescence; percent of tunicamycin response over DMSO baseline | activation, % at 10 µM;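 active = at 10 µM dose, activation of 40% or more, normalized to positive control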;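 also: 100% = tunicamycin at 10 µg/mL and 0% = DMSO alone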
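System: CHO-CHOP luciferase reporter cell line | Buffer or medium: F12 medium containing 10% fetal bovine serum | Doses: One dose, 10 µM in 0.5% DMSO | Times: 6 h compound exposure at 37 °C after overnight seeding | Signal: Luciferase luminescence | Read-out: % activation vs tunicamycin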
XBP1 UPR activ – activators of adaptive arm of unfolded protein response (XBP1). activation, % at 20 µM. CHO-XBP1 luciferase reporter, IRE1-XBP1 UPR activation, luminescence; percent of tunicamycin response, DMSO as zero. actives 0.33% (n = 330,000);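 active = versus positive control, 20 µM dose yields 30% or more activation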;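 also: 100% = tunicamycin at 10 µg/mL and 0% = DMSO only wells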
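Assay system: CHO-XBP1 luciferase reporter cells; Schedule: 6 h treatment, 37 °C; Detection: glow luminescence from Steady-Glo reagent; Benchmarks: high control tunicamycin 10 µg/mL final, low control DMSO vehicle only.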
CHOP UPR conf – apoptotic UPR (CHOP) activation, confirmed. activation, % at 10 µM. shares compounds with CHOP UPR activ. actives 64% (n = 1,000). CHO-CHOP cells, CHOP-luciferase reporter luminescence; percent of tunicamycin response, DMSO as zero; in the data active = activation above about 33%;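 also: 0% = DMSO wells and 100% = tunicamycin 10 µg/mL wells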
XBP1 UPR conf – confirmation of adaptive unfolded protein response (XBP1) activators. shares compounds with XBP1 UPR activ. CHO-XBP1 IRE1-XBP1 luciferase reporter, luminescence. activation, % at 20 µM. actives 63% (n = 1,000);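 active = reporter signal at least 30% of the positive control's activation in two or more of four replicate wells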;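 also: plate controls were DMSO negative control for no effect and tunicamycin 10 µg/mL positive control for full effect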
cAMP nonselect – nonselective cAMP signaling inhibitor, MC4R antagonist counter-screen | shares compounds with MC4R antag cAMP | parental U2OS, forskolin cAMP, LANCE TR-FRET | inhibition, % at 6.5 µM | actives 26% (n = 1,600) | AID 602193;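 active = mean inhibition over triplicates above the low-control well mean plus 3 SD, set per campaign, cut at about 13% in these data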;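 also: signal is single emission at 671 nm which falls as cellular cAMP rises; 0% = forskolin-stimulated wells and 100% = buffer without forskolin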
MC4R cAMP antag – human MC4R cAMP antagonism confirmation | inhibition, % at 6.5 µM | MC4R-expressing cells, MTII-stimulated cAMP, TR-FRET | actives 27% (n = 1,600) | shares compounds with MC4R antag cAMP; in the data active = inhibition above about 29%;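 also: 0% = agonist stimulated wells alone and 100% = agonist stimulated wells plus saturating reference antagonist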
* hit, by the source's call; ? = inconclusive; . = no result shown.

SMILES	MC4R antag cAMP	Bfl-1 A1 inh	MC4R ag barr	CHOP UPR activ	XBP1 UPR activ	CHOP UPR conf	XBP1 UPR conf	cAMP nonselect	MC4R cAMP antag
CCOC(=O)c1ccc(N=c2sc(C(=O)OC)cc(=O)n2Cc2ccco2)cc1	32*	-1	1	41*	7	23	.	10	36*
CC1(C)CC(=O)C(=Cc2cn(-c3ccccc3)nc2-c2ccc(Cl)cc2)C(=O)C1	12	1	-1	288*	27	221*	.	.	.
COc1ccc(N(CC(=O)NC2CC3CCC2C3)S(=O)(=O)c2ccc(C)cc2)cc1Cl (centres undefined)	5	.	-1	.	.	.	.	.	.
COc1cc(C(=O)Oc2ccc3c(c2)OCC3=O)cc(OC)c1OC	8	?	1	46*	43*	0	17	.	.
O=C(c1cccs1)N1C[C@@H](O)[C@H](n2cc(-c3ccc(F)cc3)nn2)C[C@@H]1c1ccccc1	17	.	1	.	.	.	.	.	.
O=C(CN(c1cccc(C(F)(F)F)c1)S(=O)(=O)c1ccc(Cl)c([N+](=O)[O-])c1)NCc1ccc(F)cc1	29*	0	1	53*	2	50*	.	18*	57*
CN1CCN(c2ccccc2NC(=O)c2ccc(N3CCCC3)c([N+](=O)[O-])c2)CC1	-1	0	-2	1	2	.	.	.	.
O=C(Nc1ccc(NC(=O)c2ccc(Cl)cc2Cl)cc1)c1cccs1	0	1	3	-1	2	.	.	.	.
O=C(O)CC1NC(=S)N(c2ccccc2)C1=O (centres undefined)	1	0	0	-1	-2	.	.	.	.
CCN(CC(=O)Nc1c(F)cccc1F)C(=O)CCCSc1nc2ccccc2[nH]1	8	.	-1	.	.	.	.	.	.
Cc1nn(C)c(C)c1CNC(=O)c1cc2n(n1)C(C(F)(F)F)CC(c1cccs1)N2 (centres undefined)	-2	0	-2	0	-6	.	.	.	.
CC1CCN(C(=O)C2CCN(C(=O)c3cc4sccc4n3Cc3ccc(F)cc3)CC2)CC1	0	0	-1	-1	-3	.	.	.	.
O=C(/C=C/c1ccc(Cl)cc1)c1ccc([N+](=O)[O-])o1	40*	9.9*	-2	69*	-6	22	.	9	27
CC1(C)CC(=O)C2=C(C1)OC1=C(C(=O)CC(C)(C)C1)C2c1ccc(O)cc1O	74*	2	-4	208*	-5	-9	.	50*	52*
COCOCCn1cc(CN2CCS(=O)(=O)N(Cc3ccc(-c4ccccc4)cc3)C(C(C)C)C2=O)nn1 (centres undefined)	3	.	1	.	.	.	.	.	.
O=C(Nc1cccc2nsnc12)c1ccc2c(c1)OCO2	0	-5	-2	1	-3	.	.	.	.
C/C(=N\NC(=O)c1ccc(Cl)c(Cl)c1)c1ccccn1	29*	-2	-3	367*	4	322*	.	20*	27
CCN(CC)S(=O)(=O)c1ccc(N/N=C(\C)c2ccc3c(c2)OCO3)c([N+](=O)[O-])c1	3	1	1	155*	211*	63*	155*	.	.
CCC(CC)C(=O)N(C)c1c(C)nc2c(OCc3ccc(Cl)cc3Cl)cccn12	18	.	0	.	.	.	.	.	.
O=C(COC(=O)c1ccccc1C(=O)c1ccc(Cl)c([N+](=O)[O-])c1)NC1CCCCCC1	64*	1	-3	85*	-4	36*	.	12	31*
COc1cccc(N2CCN(c3ncnc4c3[nH]c3ccccc34)CC2C)c1 (centres undefined)	.	0	.	-6	-11	.	.	.	.
O=c1/c(=C/c2ccc(O)cc2)sc2nc3cc(Br)cnc3n12	.	-1	.	63*	79*	13	21	.	.
Cc1cc(C(=O)CCl)c(C)n1CCc1ccc(F)cc1	31*	0	8	179*	8	195*	.	12	33*
C=CCc1ccc(OCC(O)CN2CCCCC2)c(OC)c1 (centres undefined)	0	-1	-2	0	-1	.	.	.	.
Cn1cc(/C=C2\SC(=O)N(c3ccc(O)cc3)C2=O)c2ccccc21	13	0	3	3	4	.	.	.	.
SMILES	MC4R antag cAMP	Bfl-1 A1 inh	MC4R ag barr	CHOP UPR activ	XBP1 UPR activ	CHOP UPR conf	XBP1 UPR conf	cAMP nonselect	MC4R cAMP antag
CCC(=O)Nc1ccc(C(=O)Cn2ncc(Cl)c(Cl)c2=O)cc1	29*	0	1	63*	0	74*	.	22*	26
CCN(c1ccccc1)S(=O)(=O)c1ccc(NC(=O)c2nc(S(C)(=O)=O)ncc2Cl)cc1	60*	-2	-3	-11	-11	.	.	24*	46*
O=C(Cn1ncc(Cl)c(Cl)c1=O)N1CCN(S(=O)(=O)c2ccc3ccccc3c2)CC1	50*	1	-1	94*	-5	25	.	24*	51*
O=C(CN1CCCC1)Nc1cccc(Cl)c1	7	1	0	-2	2	.	.	.	.
COc1ccc(CCn2c(C)cc(C(=O)CCl)c2C)cc1OC	30*	1	7	79*	0	122*	.	11	26
COc1ccccc1-c1cc(C(F)(F)F)nc(S(=O)(=O)CCCC(=O)NCc2ccc(F)cc2)n1	12	1	-2	124*	-1	271*	.	.	.
COc1cc(/C=C(/C(=O)c2cccs2)c2nc3ccccc3[nH]2)cc(OC)c1O	2	-1	-3	126*	8	161*	.	.	.
Cc1ccc2sc(-c3ccc(NC(=O)c4cc(-n5cnnc5)ccc4Cl)cc3)nc2c1	16	-1	7	85*	69*	19	20	.	.
CCN1CC2=C(OC(N)=C(C#N)C2c2ccccc2)/C(=C\c2ccccc2)C1 (centres undefined)	13	0	-3	-1	-3	.	.	.	.
CCn1cc(C(=O)NC(=S)Nc2sc3c(c2C(=O)OC)CCCCCC3)cn1	13	0	-2	71*	60*	35*	57*	.	.
O=C(C[C@H]1C[C@H](C(=O)N2CCCCC2)[C@@]2(CCc3ccccc3)c3[nH]c4ccc(Cl)cc4c3CCN2C1=O)NCCCn1ccnc1	1	.	2	9	9	.	.	.	.
Cc1ccccc1CS(=O)(=O)c1ncc(Cl)c(C(=O)Nc2ccc(F)cc2)n1	42*	1	-3	187*	-9	101*	.	29*	26
CCOC(=O)c1c(NC(=O)c2cc(-c3ccc(O)cc3)on2)sc(C(C)=O)c1C	-2	0	0	78*	84*	24	43*	.	.
